Source: article PMC2646883 (Biochemistry, 2008)
“And” between values parts separate entries of the source, which are not always exact repeats. Identical values can stand only once. Like-named read-outs stand apart in the source and are kept apart here.

Experiments:
CpIMPDH [1] = target: T1, CpIMPDH (Cryptosporidium parvum, UniProt Q8T6T2); test: Equilibrium dissociation constants by intrinsic protein fluorescence; format: binding; settings: for Kd: free enzyme, 50 mM Tris-HCl, pH 8.0, 100 mM KCl, 1 mM DTT, 25 °C
T1 sequence (Q8T6T2 1-400): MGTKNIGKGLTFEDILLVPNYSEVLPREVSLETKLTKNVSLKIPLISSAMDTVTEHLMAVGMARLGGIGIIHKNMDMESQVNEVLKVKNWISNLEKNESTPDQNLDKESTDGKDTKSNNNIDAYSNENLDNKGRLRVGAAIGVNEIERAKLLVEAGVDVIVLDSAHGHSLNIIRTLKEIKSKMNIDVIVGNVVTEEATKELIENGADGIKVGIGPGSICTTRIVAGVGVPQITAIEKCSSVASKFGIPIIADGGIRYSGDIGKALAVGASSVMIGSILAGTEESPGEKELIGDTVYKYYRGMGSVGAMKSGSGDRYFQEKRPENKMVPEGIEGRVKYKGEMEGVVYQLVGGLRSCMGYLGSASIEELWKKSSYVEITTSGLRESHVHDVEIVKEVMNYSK

hIMPDH2 [2] = target: T2, hIMPDH2 (Homo sapiens, UniProt P12268); settings: cited from earlier work
CpIMPDH [3] = target: T1, CpIMPDH; test: Pre-steady-state kinetics and global fits of the CpIMPDH reaction; format: biochemical
hIMPDH2 [4] = target: T2, hIMPDH2; test: Steady-state kinetics of hIMPDH2; format: biochemical; settings: NAD^+ varied, 400 μM IMP, H2O vs D2O
Outline: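 Buffer was 50 mM Tris-HCl pH 8.0, 100 mM KCl, 1 mM DTT, made in H2O or D2O, with D2O meter readings adjusted by adding 0.4. Runs were at 25 °C. […] Steady-state parameters came from eq 2.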

hIMPDH2 [5] = target: T2, hIMPDH2; test: Pre-steady-state kinetics and global fits of the hIMPDH2 reaction; format: biochemical; settings: for Kapp ([NAD^+] at 1/2 kmax) / kmax/Kapp / kmax: fluorescence; for kmax: NAD^+ varied, 4 μM enzyme
CpIMPDH [6] = target: T1, CpIMPDH; test: Steady-state kinetics of CpIMPDH; format: biochemical; settings: for D2Okcat (solvent deuterium isotope effect on kcat): dinucleotide varied, 500 μM IMP, H2O vs D2O
TfIMPDH [7] = target: T3, TfIMPDH (Tritrichomonas foetus, UniProt P50097); settings: refs 14 and 23; cited from earlier work
T3 sequence (P50097 1-503): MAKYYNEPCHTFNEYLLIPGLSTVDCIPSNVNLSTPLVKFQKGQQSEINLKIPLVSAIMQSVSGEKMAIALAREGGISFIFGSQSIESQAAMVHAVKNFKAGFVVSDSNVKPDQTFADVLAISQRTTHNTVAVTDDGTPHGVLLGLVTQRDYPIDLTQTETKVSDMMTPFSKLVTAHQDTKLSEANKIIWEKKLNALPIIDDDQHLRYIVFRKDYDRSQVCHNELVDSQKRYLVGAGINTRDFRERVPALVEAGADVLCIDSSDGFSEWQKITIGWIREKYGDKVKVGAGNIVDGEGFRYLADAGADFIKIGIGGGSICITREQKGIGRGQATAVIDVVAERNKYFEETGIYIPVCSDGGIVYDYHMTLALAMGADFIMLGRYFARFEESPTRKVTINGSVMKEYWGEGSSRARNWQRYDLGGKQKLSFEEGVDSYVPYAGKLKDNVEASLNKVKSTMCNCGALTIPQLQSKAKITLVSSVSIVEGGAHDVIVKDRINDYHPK

TfIMPDH [8] = target: T3, TfIMPDH; test: Inhibition by ligands of the dinucleotide site, TfIMPDH; format: biochemical
CpIMPDH [9] = target: T1, CpIMPDH; test: XMP binding kinetics by stopped-flow protein fluorescence; settings: 0.4 μM enzyme, 30 or 120 μM XMP, 25 °C
hIMPDH2 [10] = target: T2, hIMPDH2; settings: cited from earlier work; remark: listed apart in the source
CpIMPDH [11] = target: T1, CpIMPDH; settings: cited from earlier work
[12] = substrate: NC(=O)c1ccc[n+]([C@@H]2O[C@H](COP(=O)([O-])OP(=O)(O)OC[C@H]3O[C@@H](n4cnc5c(N)ncnc54)[C@H](O)[C@@H]3O)[C@@H](O)[C@H]2O)c1; test: Pre-steady-state kinetics and global fits of the CpIMPDH reaction; format: biochemical, Cryptosporidium parvum; settings: other: calculated from global-fit rate constants (eq 12)

In the case of `Nc1nc2c(ncn2[C@@H]2O[C@H](COP(=O)(O)O)[C@@H](O)[C@H]2O)c(=O)[nH]1` [GMP, guanosine monophosphate], the Kd (CpIMPDH [1]) is reported as 4.8 ± 0.6 µM.

In the case of `NC(=O)c1ccc[n+]([C@@H]2O[C@H](COP(=O)([O-])OP(=O)(O)OC[C@H]3O[C@@H](n4cnc5c(N)ncnc54)[C@H](O)[C@@H]3O)[C@@H](O)[C@H]2O)c1` [NAD^+, nicotinamide adenine dinucleotide], the kcat (hIMPDH2 [2]; NAD^+ reaction, pH 8.0, 25 °C) is given as 0.39 ± 0.01 ^c s^−1, the Km (hIMPDH2 [2]; read-out: KM dinucleotide) is given as 6 ± 1 µM and the “k12/k11 = Kii (NAD^+ binding to E-XMP*)” value (hIMPDH2 [2]; value fixed for global fitting) is given as 590 µM. For the same molecule, the Kd (CpIMPDH [3]; Kintr (intrinsic binding constant), NAD^+, derived from the global fits, Kc = 4) was 300 µM, the kmax/Kapp (CpIMPDH [3]; monitored by absorbance) was 80000 M⁻¹ s⁻¹ and the “Kapp ([NAD^+] at 1/2 kmax)” value (CpIMPDH [3]; monitored by absorbance, 500 μM IMP) was 510 ± 90 µM. For the same molecule, the “kmax (maximal kobs of burst, kburst)” value (CpIMPDH [3]; monitored by absorbance, NAD^+ varied, 500 μM IMP) was 41 ± 2 s⁻¹, the kmax/Kapp (CpIMPDH [3]; monitored by fluorescence) was 56000 M⁻¹ s⁻¹ and the “Kapp ([NAD^+] at 1/2 kmax)” value (CpIMPDH [3]; monitored by fluorescence, 500 μM IMP) was 290 ± 60 µM. The “kmax (maximal kobs of burst)” value (CpIMPDH [3]; monitored by fluorescence, NAD^+ varied, 500 μM IMP) was 16 s⁻¹ and 16 ± 1 s⁻¹, the “D2Okcat (solvent deuterium isotope effect on kcat)” value (shortened to “D2Okcat”) (hIMPDH2 [4]) was 1.8 ± 0.1 and the Kd (CpIMPDH [1]; Kd) was 14 ± 1 µM. The Kd (hIMPDH2 [5]; Kintr (intrinsic binding constant), NAD^+, derived from the global fits, Kc ≤0.2) was 590 µM, the “Kapp ([NAD^+] at 1/2 kmax)” value (hIMPDH2 [5]; burst phase) was 86 ± 5 µM and the kmax/Kapp (hIMPDH2 [5]; burst phase) was 140000 M⁻¹ s⁻¹. The kmax (hIMPDH2 [5]; burst phase) was 12 ± 1 s⁻¹, the “Kapp ([NAD^+] at 1/2 kmax)” value (hIMPDH2 [5]; lag phase) was 68 ± 1 µM and the kmax/Kapp (hIMPDH2 [5]; lag phase) was 340000 M⁻¹ s⁻¹. For the same molecule, the kmax (hIMPDH2 [5]; lag phase) was 23 ± 1 s⁻¹, the “D2Okcat” value (CpIMPDH [6]) was 2.6 and 2.6 ± 0.1 and the Kii (TfIMPDH [7]) was 6.8 ± 1.8 mM. For the same molecule, the Kd (TfIMPDH [8]) was 70 µM.

For `O=c1[nH]c(=O)c2ncn([C@@H]3O[C@H](COP(=O)(O)O)[C@@H](O)[C@H]3O)c2[nH]1` [XMP, xanthosine 5′-monophosphate], the Kd (CpIMPDH [1]; Kd) is listed as 5.6 ± 0.6 µM, the “rate of XMP binding / release (too fast to measure)” value (CpIMPDH [9]) is listed as no less than 200 s⁻¹ and the Kd (hIMPDH2 [10]) is listed as 140 µM.

For `NC(=O)c1csc([C@@H]2O[C@H](CO)[C@@H](O)[C@H]2O)n1` [Tz, 2-β-D-ribofuranosylthiazole-4-carboxamide], the Ki (TfIMPDH [7]) is listed as 50000 ± 10000 µM.

In the case of `Nc1ncnc2c1ncn2[C@@H]1O[C@H](COP(=O)(O)OP(=O)(O)O)[C@@H](O)[C@H]1O` [ADP, adenosine-5′-diphosphate], the Ki (CpIMPDH [11]) is given as 42000 ± 6000 µM and the Ki (TfIMPDH [7]) is given as 31000 ± 2000 µM.

In the case of `CC(=O)c1ccc[n+]([C@@H]2O[C@H](COP(=O)([O-])OP(=O)(O)OC[C@H]3O[C@@H](n4cnc5c(N)ncnc54)[C@H](O)[C@@H]3O)[C@@H](O)[C@H]2O)c1` [APAD^+, 3-acetylpyridine adenine dinucleotide], the “D2Okcat” value (CpIMPDH [6]) is reported as 3.3 and 3.3 ± 0.1 and the Km (CpIMPDH [6]; read-out: KM dinucleotide, pH 8.0, 25 °C, APAD^+ at saturating IMP (500 μM)) is reported as 190 ± 9 µM.

For `NC(=O)C1=CN([C@@H]2O[C@H](COP(=O)(O)OP(=O)(O)OC[C@H]3O[C@@H](n4cnc5c(N)ncnc54)[C@H](O)[C@@H]3O)[C@@H](O)[C@H]2O)C=CC1` [NADH, reduced nicotinamide adenine dinucleotide], the Kd (CpIMPDH [1]) was 2.3 ± 0.2 µM and the “factor of greater affinity of NADH than NAD^+” value (CpIMPDH [1]; ratio of Kd values) was 6.

B1: CpIMPDH (Cryptosporidium parvum) (protein)
chain: T1 sequence (Q8T6T2 1-400)
Work on B1 yielded a Km [12] of 40 µM.
